Type in all cases: functional
One test deals with Tubulin beta chain (Bos taurus, UniProt Q6B856). Description: Inhibition of bovine tubulin polymerization.
In the next test the test system is 786-0. Description: Concentration which reduced cell growth to 50 % of level against 786-0 renal cancer line. The note with it: Homo sapiens.
A further test concerns U-251. Briefly: Concentration which reduced cell growth to 50 % of U251 cancer line. The note with it: Homo sapiens.
The target of test [1] is Tubulin alpha chain (Sus scrofa) (UniProt P02550). Briefly: Inhibition of colchicine binding and evaluated only when polymerization IC50 <=1 uM. In short, it runs like this: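 Electrophoretically homogeneous bovine brain tubulin (1.0 µM) incubated 20 min at 37 °C with 5.0 µM [3H]colchicine and 5.0 µM inhibitor in 1.0 M monosodium glutamate (pH 6.6), 1 mM MgCl2, 0.1 mM GTP, 5% (v/v) DMSO. Mixtures filtered through two stacked DEAE-cellulose filters and washed with water. Bound radioactivity counted by liquid scintillation.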
Chain of Tubulin alpha chain (Sus scrofa) (P02550 whole entry, looked up): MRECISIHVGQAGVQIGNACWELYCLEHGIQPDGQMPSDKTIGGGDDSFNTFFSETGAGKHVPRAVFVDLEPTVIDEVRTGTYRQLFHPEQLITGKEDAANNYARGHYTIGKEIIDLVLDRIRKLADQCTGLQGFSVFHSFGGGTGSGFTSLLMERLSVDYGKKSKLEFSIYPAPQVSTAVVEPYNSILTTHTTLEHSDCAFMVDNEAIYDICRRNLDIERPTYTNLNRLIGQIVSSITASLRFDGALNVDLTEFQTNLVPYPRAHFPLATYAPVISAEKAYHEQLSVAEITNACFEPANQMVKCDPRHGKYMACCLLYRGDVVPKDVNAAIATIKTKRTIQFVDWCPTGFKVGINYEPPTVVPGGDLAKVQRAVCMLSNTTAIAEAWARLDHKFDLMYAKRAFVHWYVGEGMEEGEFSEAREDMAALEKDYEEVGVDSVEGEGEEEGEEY

In another test the test system is SK-MEL-5. Description: Concentration which reduced cell growth to 50 % of level against SK-MEL-5 melanoma cell line. The note with it: Homo sapiens.
The next test relates to HCT-116. Description: Concentration which reduced cell growth to 50 % of level against HCT116 colon cancer cell line. The note with it: Homo sapiens.
The subject of a further test is HL-60. Description: Concentration which reduced cell growth to 50 % of level against HL-60 (TB) leukemia cell line. The note with it: Homo sapiens.
The subject of a further test is Tumor Cell line. Description: Cytotoxic effect in human tumor cell lines, tested by the National Cancer Institute. Particulars: read-out: Average LogGI50 (converted).
Another test deals with PC-3. Briefly: Concentration which reduced cell growth to 50 % of level against PC-3 prostate cancer line. The note with it: Homo sapiens.
The test system of test [2] is NCI-H460. Description: Concentration which reduced cell growth to 50 % of level against NCI-H460 non -small-cell lung cancer cell line. The note with it: Homo sapiens.
In the next test the test system is SF-295. Description: Concentration which reduced cell growth to 50 % of level against SF-295 CNS cancer line. Particulars: Homo sapiens.
Another test concerns MDA-N. Briefly: Concentration which reduced cell growth to 50 % of level against MDA-N breast cancer line. The note with it: Homo sapiens.
Another test concerns OVCAR-3. Briefly: Concentration which reduced cell growth to 50 % of level against OVCAR-3 ovarian cancer line. Particulars: Homo sapiens.
The next test deals with MDA-MB-435. Briefly: Concentration which reduced cell growth to 50 % of level against MDA-MB-435 breast cancer line. The note with it: Homo sapiens.
The subject of test [3] is NCI-H460. Description: compound was tested for concentration which reduced cell growth to 50 % of level against NCI-H460 non -small-cell lung cancer cell line. The note with it: Homo sapiens.

A value given as a limit tells only on which side of the number the result lay.

Chain of Tubulin beta chain (Q6B856 whole entry): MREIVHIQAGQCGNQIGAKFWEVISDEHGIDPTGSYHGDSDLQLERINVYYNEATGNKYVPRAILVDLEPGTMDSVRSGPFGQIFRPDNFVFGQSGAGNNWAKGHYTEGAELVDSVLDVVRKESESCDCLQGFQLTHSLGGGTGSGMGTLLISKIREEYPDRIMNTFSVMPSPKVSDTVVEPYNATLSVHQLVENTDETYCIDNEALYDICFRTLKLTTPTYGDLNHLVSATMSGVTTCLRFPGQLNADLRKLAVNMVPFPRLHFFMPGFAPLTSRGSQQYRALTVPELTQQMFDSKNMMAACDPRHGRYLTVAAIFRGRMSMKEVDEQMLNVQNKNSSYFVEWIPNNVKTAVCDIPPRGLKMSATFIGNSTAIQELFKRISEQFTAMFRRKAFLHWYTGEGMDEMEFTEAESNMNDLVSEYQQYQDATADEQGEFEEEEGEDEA

In turn, `COc1cccc(-c2cc(O)c3cccnc3n2)c1` registered an IC50 against Tubulin beta chain of 0.96 µM. Further, the GI50 in the test on 786-0 was 0.0617 µM; in the test with U-251 it was 0.055 µM; with SK-MEL-5, 0.0537 µM; with HCT-116, 0.0363 µM; with HL-60, 0.0162 µM; with Tumor Cell line it was 0.135 µM. In addition, the GI50 in the test on PC-3 is 0.0933 µM; with NCI-H460 [2], 0.0912 µM; with SF-295, 0.0525 µM; in the test with MDA-N, less than 0.01 µM; with OVCAR-3 it was 0.055 µM; in the test on MDA-MB-435 it was less than 0.01 µM. This compound also yielded an inhibition in [1] of 27%.

`Cc1ccnc2nc(-c3ccc(F)cc3)cc(O)c12`: the IC50 against Tubulin beta chain worked out at 18 µM. Moreover, the GI50 is 33.9 µM with 786-0; 36.3 µM with U-251; 16.2 µM in the test with SK-MEL-5; 16.2 µM in the test on HCT-116; 4.79 µM with HL-60; 38 µM in the test with Tumor Cell line. Also, the GI50 in the test with PC-3 is 51.3 µM; with SF-295, 79.4 µM; in the test on MDA-N it was 3.55 µM; with OVCAR-3, 56.2 µM; in the test with MDA-MB-435 it was 2.88 µM; in the test on NCI-H460 [3] it was 32.4 µM.

`Cc1cc(C)c2c(O)cc(-c3ccc(Cl)cc3)nc2n1` showed an IC50 at Tubulin beta chain of 32 µM. For the same compound, the GI50 in the test with 786-0 was 21.4 µM; in the test on U-251, 30.2 µM; in the test on SK-MEL-5, 14.1 µM; with HCT-116, 14.8 µM; in the test on HL-60 it was 25.1 µM; with Tumor Cell line it was 19.5 µM. In addition, the GI50 in the test on PC-3 was 6.31 µM; in the test with SF-295, 16.2 µM; with MDA-N it was 3.63 µM; with OVCAR-3, 18.2 µM; in the test with MDA-MB-435, 4.07 µM; in the test with NCI-H460 [3], 22.4 µM.

Take `COc1ccc(-c2cc(O)c3c(C)cc(C)nc3n2)cc1`: at Tubulin beta chain, the IC50 is greater than 40 µM. In addition, the GI50 is 58.9 µM in the test with 786-0; 91.2 µM in the test with U-251; 17.8 µM in the test on SK-MEL-5; 36.3 µM in the test with HCT-116; 15.5 µM in the test with HL-60; 33.1 µM with Tumor Cell line. Besides, the GI50 is 24 µM with PC-3; 42.7 µM in the test on SF-295; 33.1 µM with MDA-N; 32.4 µM in the test with OVCAR-3; 28.8 µM with MDA-MB-435; 40.7 µM with NCI-H460 [3].

For `COc1ccccc1-c1cc(O)c2c(C)ccnc2n1`, the IC50 at Tubulin beta chain was 20 µM. In addition, the GI50 in the test on 786-0 was 60.3 µM; in the test with U-251, 35.5 µM; with SK-MEL-5, 22.4 µM; in the test on HCT-116 it was 7.59 µM; with HL-60, 20.9 µM; in the test on Tumor Cell line it was 2.82 µM. The GI50 in the test on PC-3 is 20.9 µM; in the test with SF-295 it was 23.4 µM; with MDA-N, 8.32 µM; with OVCAR-3 it was 12.9 µM; in the test with MDA-MB-435 it was 6.46 µM; in the test with NCI-H460 [3] it was 24 µM.

Turning to `COc1cccc(-c2cc(O)c3c(C)ccnc3n2)c1`, on Tubulin beta chain, 0.62 µM corresponded to half-maximal inhibition (IC50). Further, the GI50 in the test on 786-0 was 0.0513 µM; in the test with U-251, 0.0589 µM; in the test with SK-MEL-5, 0.0224 µM; in the test with HCT-116 it was 0.0447 µM; in the test on HL-60 it was 0.0129 µM; in the test on Tumor Cell line, 0.0589 µM. The GI50 was 0.0263 µM with PC-3; 0.0479 µM in the test with NCI-H460 [2]; 0.0288 µM in the test on SF-295; less than 0.01 µM in the test with MDA-N; 0.0257 µM in the test with OVCAR-3; less than 0.01 µM with MDA-MB-435. In [1], this compound registered an inhibition of 28%.

As to `COc1cccc(-c2cc(=O)c3ccc(C)nc3[nH]2)c1`, the GI50 in the test with 786-0 was 0.0537 µM; in the test with U-251, 0.0537 µM; in the test on SK-MEL-5, 0.0339 µM; in the test on HCT-116 it was 0.0468 µM; with HL-60 it was 0.0182 µM; in the test on Tumor Cell line, 0.0575 µM. In addition, the GI50 with PC-3 is 0.0331 µM; in the test with NCI-H460 [2], 0.0437 µM; in the test on SF-295, 0.0302 µM; with MDA-N, 0.011 µM; in the test with OVCAR-3, 0.0224 µM; in the test with MDA-MB-435, less than 0.01 µM. This compound registered an inhibition in test [1] of 29%.

The compound `COc1ccc(-c2cc(O)c3cc(C)cnc3n2)cc1` showed an IC50 on Tubulin beta chain of 7.7 µM. Also, the GI50 in the test on 786-0 is 5.13 µM; in the test on U-251, 4.17 µM; with SK-MEL-5, 3.72 µM; with HCT-116, 4.17 µM; in the test with HL-60, 2.29 µM; in the test with Tumor Cell line, 6.17 µM. Besides, the GI50 in the test with PC-3 is 5.37 µM; in the test with SF-295 it was 5.25 µM; with MDA-N it was 1.7 µM; with OVCAR-3 it was 2.95 µM; in the test on MDA-MB-435 it was 1.82 µM; in the test with NCI-H460 [3], 4.07 µM.

In the case of `COc1cccc(-c2cc(O)c3c(C)cc(C)nc3n2)c1`, the IC50 at Tubulin beta chain turned out to be 0.88 µM. In addition, the GI50 in the test on 786-0 was 0.437 µM; in the test on U-251 it was 0.17 µM; in the test with SK-MEL-5, 0.288 µM; in the test on HCT-116, 0.407 µM; in the test on HL-60, 0.174 µM; in the test on Tumor Cell line it was 0.646 µM. In addition, the GI50 was 0.309 µM with PC-3; 0.417 µM with SF-295; less than 0.01 µM in the test on MDA-N; 0.251 µM in the test on OVCAR-3; less than 0.01 µM in the test on MDA-MB-435; 0.447 µM in the test on NCI-H460 [3]. Also, in test [1], the inhibition amounted to 22%.

In [1], `COc1cc([C@@H]2c3cc4c(cc3[C@H](O)[C@H]3COC(=O)[C@H]23)OCO4)cc(OC)c1OC` [PODOFILOX] gave an inhibition of 76%. Further, the GI50 in the test with Tumor Cell line is 0.0288 µM.

`COc1cccc(-c2cc(O)c3cc(Cl)cnc3n2)c1` returned an IC50 against Tubulin beta chain of 0.73 µM. The GI50 in the test with 786-0 was 0.427 µM; with U-251, 0.2 µM; in the test on SK-MEL-5, 0.126 µM; in the test with HCT-116 it was 0.12 µM; with HL-60, 0.0269 µM; in the test on Tumor Cell line it was 0.0977 µM. Besides, the GI50 with PC-3 was 0.138 µM; in the test on NCI-H460 [2], 0.0631 µM; with SF-295 it was 0.0603 µM; in the test on MDA-N, 0.0316 µM; in the test on OVCAR-3, 0.49 µM; in the test on MDA-MB-435, 0.0324 µM. Moreover, the inhibition in [1] is 35%.

In turn, `COc1cccc(-c2cc(O)c3cc(C)cnc3n2)c1` showed a half-maximal inhibitory concentration (IC50) at Tubulin beta chain of 0.8 µM. The GI50 was 0.0372 µM with 786-0; 0.0447 µM with U-251; 0.0257 µM with SK-MEL-5; 0.0224 µM with HCT-116; 0.0191 µM in the test on HL-60; 0.0955 µM in the test with Tumor Cell line. The GI50 is 0.0427 µM in the test with PC-3; 0.0437 µM in the test on NCI-H460 [2]; 0.0372 µM in the test on SF-295; less than 0.01 µM in the test with MDA-N; 0.0417 µM in the test with OVCAR-3; less than 0.01 µM in the test on MDA-MB-435. For the same compound, in [1], the inhibition turned out to be 31%.

With `Oc1cc(-c2ccc(Cl)cc2)nc2ncccc12`, it took 22 µM to reach half-maximal inhibition against Tubulin beta chain (IC50). The GI50 in the test with 786-0 is 33.9 µM; in the test on U-251, 39.8 µM; in the test on SK-MEL-5, 28.8 µM; with HCT-116 it was 32.4 µM; in the test on HL-60, 16.6 µM; with Tumor Cell line, 38.9 µM. Besides, the GI50 is 47.9 µM in the test with PC-3; 38 µM in the test with NCI-H460 [2]; 40.7 µM in the test on SF-295; 8.32 µM in the test on MDA-N; 23.4 µM with OVCAR-3; 5.89 µM with MDA-MB-435.

These data come from ChEMBL document CHEMBL1130090, “Antitumor agents. 174. 2',3',4',5,6,7-Substituted 2-phenyl-1,8-naphthyridin-4-ones: their synthesis, cytotoxicity, and inhibition of tubulin polymerization” (J Med Chem, 1997).
